Source: article PMC6982535 (Science (New York, N.Y.), 2019)
Changes are numbered by the printed parent chain.

How the values were obtained:
Assay type in all cases: cell-based
[1] = target: T1, TREK-1 (Homo sapiens, UniProt O95069); experiment: TREK-1 channel currents in inside-out patches; conditions: inside-out patches; result in words
T1 sequence (O95069 1-426): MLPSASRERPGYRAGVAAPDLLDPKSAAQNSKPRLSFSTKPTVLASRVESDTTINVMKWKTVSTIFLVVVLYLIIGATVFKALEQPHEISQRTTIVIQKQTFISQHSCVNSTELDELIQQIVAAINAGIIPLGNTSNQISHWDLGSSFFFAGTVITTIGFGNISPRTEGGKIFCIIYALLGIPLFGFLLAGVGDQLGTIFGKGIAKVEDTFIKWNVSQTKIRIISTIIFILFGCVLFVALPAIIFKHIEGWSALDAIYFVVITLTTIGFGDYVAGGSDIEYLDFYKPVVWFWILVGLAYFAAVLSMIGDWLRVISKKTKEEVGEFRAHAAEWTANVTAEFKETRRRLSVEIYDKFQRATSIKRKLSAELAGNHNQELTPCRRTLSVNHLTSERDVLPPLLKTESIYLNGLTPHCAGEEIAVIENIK
Outline: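 TREK-1 currents were recorded in inside-out patches from Xenopus oocytes and evoked by voltage ramps. Currents were read at +40 mV. Concentration-response curves were obtained with and without 5 μM THexA (tetrahexylammonium). THexA inhibition of basal current was quantified separately. n ≥ 8.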

[2] = target: hERG (Homo sapiens, UniProt Q12809); experiment: hERG channel currents in inside-out patches; conditions: inside-out patches; result in words
Sequence of hERG (Q12809 whole entry): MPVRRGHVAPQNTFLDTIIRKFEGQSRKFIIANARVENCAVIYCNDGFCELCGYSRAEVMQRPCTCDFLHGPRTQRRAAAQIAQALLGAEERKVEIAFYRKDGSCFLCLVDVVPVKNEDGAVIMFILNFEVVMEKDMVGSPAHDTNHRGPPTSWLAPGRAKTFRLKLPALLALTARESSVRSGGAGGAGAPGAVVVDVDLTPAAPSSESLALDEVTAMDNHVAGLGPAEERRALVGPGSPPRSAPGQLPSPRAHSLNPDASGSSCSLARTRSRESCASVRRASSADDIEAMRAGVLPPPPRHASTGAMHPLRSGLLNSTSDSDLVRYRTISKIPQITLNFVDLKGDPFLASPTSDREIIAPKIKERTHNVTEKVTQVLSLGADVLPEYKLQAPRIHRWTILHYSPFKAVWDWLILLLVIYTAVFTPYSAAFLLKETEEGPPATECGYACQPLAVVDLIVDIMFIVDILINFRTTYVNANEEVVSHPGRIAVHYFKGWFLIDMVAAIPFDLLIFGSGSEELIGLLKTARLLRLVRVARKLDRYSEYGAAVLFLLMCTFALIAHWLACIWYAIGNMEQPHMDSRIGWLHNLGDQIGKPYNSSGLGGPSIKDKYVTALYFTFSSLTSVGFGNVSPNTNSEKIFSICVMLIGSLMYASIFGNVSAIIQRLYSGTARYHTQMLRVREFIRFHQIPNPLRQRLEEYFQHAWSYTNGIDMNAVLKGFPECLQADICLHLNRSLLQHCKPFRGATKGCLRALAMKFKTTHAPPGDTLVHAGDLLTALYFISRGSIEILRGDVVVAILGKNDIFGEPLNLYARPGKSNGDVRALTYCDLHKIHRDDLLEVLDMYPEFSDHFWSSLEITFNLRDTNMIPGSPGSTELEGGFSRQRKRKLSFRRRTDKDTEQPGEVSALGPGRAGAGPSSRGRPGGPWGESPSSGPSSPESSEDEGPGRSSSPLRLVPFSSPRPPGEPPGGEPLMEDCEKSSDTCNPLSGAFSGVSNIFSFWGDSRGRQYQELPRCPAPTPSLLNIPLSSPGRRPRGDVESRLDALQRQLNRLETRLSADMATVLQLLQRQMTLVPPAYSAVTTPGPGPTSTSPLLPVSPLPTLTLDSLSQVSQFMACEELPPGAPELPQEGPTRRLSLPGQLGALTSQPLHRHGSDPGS

[3] = target: T2, TREK-2 (Homo sapiens, UniProt P57789); experiment: TREK-2 channel currents, BL-1249 dose-response ± TEA or THexA; conditions: extended screening; result in words
T2 sequence (P57789 1-538): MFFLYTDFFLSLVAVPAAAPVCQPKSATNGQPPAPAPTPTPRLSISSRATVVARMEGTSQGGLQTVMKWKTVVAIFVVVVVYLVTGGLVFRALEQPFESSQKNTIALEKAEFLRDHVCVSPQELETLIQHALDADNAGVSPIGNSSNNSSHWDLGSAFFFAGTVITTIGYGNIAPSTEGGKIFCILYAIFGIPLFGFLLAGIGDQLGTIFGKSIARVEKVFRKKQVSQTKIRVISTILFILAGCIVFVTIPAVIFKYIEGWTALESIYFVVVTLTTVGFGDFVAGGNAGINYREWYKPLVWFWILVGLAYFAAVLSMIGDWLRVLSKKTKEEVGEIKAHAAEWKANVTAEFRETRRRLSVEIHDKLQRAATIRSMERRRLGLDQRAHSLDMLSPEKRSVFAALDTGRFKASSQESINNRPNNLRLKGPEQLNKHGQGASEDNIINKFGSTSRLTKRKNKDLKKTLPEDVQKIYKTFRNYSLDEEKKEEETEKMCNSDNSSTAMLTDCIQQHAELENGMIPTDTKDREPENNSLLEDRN
Outline: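 TREK-2 concentration-response curves for test compound were run with and without intracellular blocker: 100 mM TEA (n ≥ 12) or 5 μM THexA (n ≥ 13). Inhibition of basal current by each blocker was also quantified.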

[4] = target: T3, THIK-1 (Homo sapiens, UniProt Q9HB14); experiment: Extended screening of K2P channels with BL-1249: THIK-1; conditions: result in words
T3 sequence (Q9HB14 1-408): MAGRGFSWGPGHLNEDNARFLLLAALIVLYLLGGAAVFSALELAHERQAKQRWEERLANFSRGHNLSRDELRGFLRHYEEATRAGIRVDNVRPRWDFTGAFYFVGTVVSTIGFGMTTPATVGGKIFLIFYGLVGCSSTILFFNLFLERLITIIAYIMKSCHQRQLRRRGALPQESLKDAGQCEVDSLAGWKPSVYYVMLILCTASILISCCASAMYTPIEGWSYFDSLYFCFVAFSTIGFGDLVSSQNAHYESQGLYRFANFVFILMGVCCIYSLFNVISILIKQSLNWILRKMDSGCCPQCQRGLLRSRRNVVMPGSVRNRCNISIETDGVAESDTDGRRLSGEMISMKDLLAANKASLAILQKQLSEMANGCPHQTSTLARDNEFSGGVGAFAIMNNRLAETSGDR

[5] = target: Kv1.1 (Homo sapiens, UniProt Q09470); experiment: BL-1249 on helix bundle-crossing gated channel Kv1.1; conditions: result in words
Sequence of Kv1.1 (Q09470 whole entry): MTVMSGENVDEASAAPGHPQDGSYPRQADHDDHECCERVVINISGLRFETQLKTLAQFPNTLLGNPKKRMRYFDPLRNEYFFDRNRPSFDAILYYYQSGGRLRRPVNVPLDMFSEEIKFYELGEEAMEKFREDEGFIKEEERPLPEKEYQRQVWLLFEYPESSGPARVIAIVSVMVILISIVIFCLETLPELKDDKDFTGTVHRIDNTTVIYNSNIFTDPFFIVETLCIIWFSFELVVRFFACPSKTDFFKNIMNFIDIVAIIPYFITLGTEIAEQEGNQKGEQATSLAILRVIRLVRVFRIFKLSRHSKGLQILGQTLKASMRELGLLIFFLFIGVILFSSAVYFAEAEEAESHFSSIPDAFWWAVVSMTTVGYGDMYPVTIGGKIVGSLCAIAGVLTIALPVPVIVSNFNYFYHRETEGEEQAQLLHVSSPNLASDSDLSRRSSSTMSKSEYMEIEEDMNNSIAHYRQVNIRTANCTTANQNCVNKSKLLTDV

[6] = target: Kv1.5 (Homo sapiens, UniProt P22460); experiment: BL-1249 on helix bundle-crossing gated channel Kv1.5; conditions: result in words
Sequence of Kv1.5 (P22460 whole entry): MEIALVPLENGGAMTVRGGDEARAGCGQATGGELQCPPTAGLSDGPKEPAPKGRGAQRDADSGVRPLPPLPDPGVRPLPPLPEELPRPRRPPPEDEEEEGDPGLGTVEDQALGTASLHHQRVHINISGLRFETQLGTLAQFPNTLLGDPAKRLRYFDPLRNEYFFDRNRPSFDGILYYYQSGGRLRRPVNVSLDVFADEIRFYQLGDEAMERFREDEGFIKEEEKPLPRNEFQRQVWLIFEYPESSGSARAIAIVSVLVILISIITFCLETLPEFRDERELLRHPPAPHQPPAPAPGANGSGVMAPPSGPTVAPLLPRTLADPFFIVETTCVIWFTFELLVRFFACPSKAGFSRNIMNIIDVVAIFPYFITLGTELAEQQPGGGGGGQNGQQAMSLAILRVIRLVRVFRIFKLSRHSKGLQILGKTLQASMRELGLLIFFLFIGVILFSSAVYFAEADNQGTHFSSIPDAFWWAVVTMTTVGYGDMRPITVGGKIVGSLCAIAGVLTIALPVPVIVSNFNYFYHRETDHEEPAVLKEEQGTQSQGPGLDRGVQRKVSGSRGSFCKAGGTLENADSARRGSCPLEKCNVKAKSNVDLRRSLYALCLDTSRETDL

[7] = target: T4, Kir1.1 (Homo sapiens, UniProt P48048); experiment: BL-1249 on helix bundle-crossing gated channel Kir1.1; conditions: result in words
T4 sequence (P48048 1-391): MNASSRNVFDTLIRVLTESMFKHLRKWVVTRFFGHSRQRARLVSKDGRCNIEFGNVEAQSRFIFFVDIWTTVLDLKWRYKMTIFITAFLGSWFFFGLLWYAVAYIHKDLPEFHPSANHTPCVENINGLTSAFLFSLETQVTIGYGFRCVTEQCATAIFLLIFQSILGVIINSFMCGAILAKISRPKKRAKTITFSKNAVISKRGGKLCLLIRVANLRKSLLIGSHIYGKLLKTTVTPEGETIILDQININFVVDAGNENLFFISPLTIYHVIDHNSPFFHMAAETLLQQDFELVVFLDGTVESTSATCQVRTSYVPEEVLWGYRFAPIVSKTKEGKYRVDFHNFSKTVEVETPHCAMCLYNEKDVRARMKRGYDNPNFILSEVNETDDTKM

[8] = target: T5, TREK-1 L304C (Homo sapiens, UniProt O95069, L304C); experiment: Cysteine-modification protection: MTS-TBAO modification of TREK-1 L304C; conditions: 10 μM MTS-TBAO; BL-1249 50 μM, ML335 50 μM, 2-APB 1 mM; result in words
T5 sequence (O95069 1-426 L304C): T1 sequence (O95069 1-426) with L304C

opening / activation of TREK-1 channels [1]: equal efficiency in opening
activation of TREK-2 [3]: potent activation
activation of THIK-1 [4]: potent activation
activation of Kv1.1 [5]: not activated
activation of Kv1.5 [6]: not activated
activation of Kir1.1 [7]: not activated
time course of irreversible pore blockade by MTS-TBAO [8]: markedly slowed
Compound: c1ccc(-c2nn[nH]n2)c(Nc2cccc3c2CCCC3)c1 [BL-1249]
opening / activation of hERG channels [2]: equal efficiency in opening
